Assay results taken from ChEMBL document CHEMBL3864188, “Polyamine Conjugation as a Promising Strategy To Target Amyloid Aggregation in the Framework of Alzheimer's Disease” (ACS Med Chem Lett, 2016).
Blank lines part the entries; values can stand above or below the compound they belong to. Active and inactive are the calls of the source. The calls are words filed in the database; no cut-off is given here.

Tests used:
[1] = molecular target: Amyloid-beta precursor protein (Homo sapiens) (UniProt P05067); test: Inhibition of amyloid beta (1 to 42) (unknown origin) self-aggregation at 10 uM after 24 hrs by ESI-IT-MS analysis
How it was run: (§1)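 Aβ42 incubated 24 h at 30 °C with or without inhibitor; monomer (Aβ42m) and oxidized monomer (Aβ42m Ox) quantified by mass spectrometry with reserpine as internal standard. Residual monomer expressed versus t0 control; oxidized monomer expressed as fold over 24 h control. Test levels 2, 10 and 50 μM.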

T67 [2] = test: Antioxidant activity in human T67 cells assessed as decrease in TBHP-induced ROS generation at 10 uM pretreated for 4 hrs followed by TBPH addition for 30 mins by DCFDA dye based fluorescence assay; type: functional, cell-based
[3] = molecular target: Amyloid-beta precursor protein (Homo sapiens) (UniProt P05067); test: Inhibition of amyloid beta (1 to 42) (unknown origin) self-aggregation assessed as residual amyloid beta 42 monomer level at 10 uM after 24 hrs by ESI-IT-MS analysis; how it was run: as §1
[4] = molecular target: Amyloid-beta precursor protein (Homo sapiens) (UniProt P05067); test: Inhibition of amyloid beta (1 to 42) (unknown origin) self-aggregation assessed as residual amyloid beta 42 monomer level at 50 uM after 24 hrs by ESI-IT-MS analysis; how it was run: as §1
[5] = molecular target: Amyloid-beta precursor protein (Homo sapiens) (UniProt P05067); test: Inhibition of amyloid beta (1 to 42) (unknown origin) self-aggregation at 50 uM after 24 hrs by ESI-IT-MS analysis; how it was run: as §1
[6] = molecular target: Amyloid-beta precursor protein (Homo sapiens) (UniProt P05067); test: Inhibition of amyloid beta (1 to 42) (unknown origin) self-aggregation assessed as increase in oxidized amyloid beta 42 monomer level at 50 uM after 24 hrs by ESI-IT-MS analysis relative to control; how it was run: as §1
Rattus norvegicus = species on record: Rattus norvegicus; test: Neurotoxicity in rat mixed cortical neurons assessed as neuronal cell death up to 50 uM after 48 hrs by trypan blue dye based phase contrast microscopic analysis; type: toxicity, organism-based; conditions: cortical neurone
How it was run: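 Mixed rat cortical cell cultures exposed to compound at 0.25−50 μM for 48 h; dead neurons stained with Trypan blue and counted microscopically to quantify neuronal damage.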

[7] = molecular target: Amyloid-beta precursor protein (Homo sapiens) (UniProt P05067); test: Inhibition of amyloid beta (1 to 42) (unknown origin) self-aggregation assessed as increase in oxidized amyloid beta 42 monomer level after 24 hrs by ESI-IT-MS analysis; how it was run: as §1
T67 [8] = test: Pro-oxidant activity in human T67 cells assessed as induction of mitochondrial ROS generation after 4 hrs by MitoSOX Red probe based fluorescence assay; type: functional, cell-based
How it was run: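 T67 cells treated 4 h with compound at 1–10 μM; mitochondrial superoxide read by MitoSOX Red fluorescence. Antimycin A (10 μM) as positive control. n = 8; one-way ANOVA with Dunnett's test versus untreated control.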

[9] = molecular target: Amyloid-beta precursor protein (Homo sapiens) (UniProt P05067); test: Inhibition of amyloid beta (1 to 42) (unknown origin) self-aggregation assessed as residual amyloid beta 42 monomer level at 2 uM after 24 hrs by ESI-IT-MS analysis; how it was run: as §1
[10] = molecular target: Amyloid-beta precursor protein (Homo sapiens) (UniProt P05067); test: Inhibition of amyloid beta (1 to 42) (unknown origin) self-aggregation at 2 uM after 24 hrs by ESI-IT-MS analysis; how it was run: as §1
[11] = molecular target: Amyloid-beta precursor protein (Homo sapiens) (UniProt P05067); test: Inhibition of amyloid beta (1 to 42) (unknown origin) self-aggregation assessed as increase in oxidized amyloid beta 42 monomer level at 2 uM after 24 hrs by ESI-IT-MS analysis relative to control; how it was run: as §1
[12] = molecular target: Amyloid-beta precursor protein (Homo sapiens) (UniProt P05067); test: Inhibition of amyloid beta (1 to 42) (unknown origin) self-aggregation assessed as increase in oxidized amyloid beta 42 monomer level at 10 uM after 24 hrs by ESI-IT-MS analysis relative to control; how it was run: as §1
[13] = molecular target: Amyloid-beta precursor protein (Homo sapiens) (UniProt P05067); test: Neuroprotective activity against amyloid beta (1 to 42) (unknown origin)-induced neuronal cell death in rat mixed cortical neurons assessed as number of dead neurons at 5 uM incubated for 72 hrs by trypan blue dye based phase contrast microscopic analysis (reference value: 71.7 +/- 3.1)
How it was run: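 100 μM Aβ42 preincubated 72 h alone or with 5-fold molar excess of inhibitor, then added to rat mixed cortical cultures for a further 72 h (final inhibitor 5 μM). Dead neurons stained with Trypan blue, counted in three random microscopic fields/well; means ± SEM of nine determinations.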

neuronal = test: Neuroprotective activity against human amyloid beta (1 to 42)-induced neuronal cell death in rat mixed cortical neurons assessed as decrease in number of dead neurons up to 25 uM incubated for 72 hrs by trypan blue dye based phase contrast microscopic analysis
How it was run: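 Rat mixed cortical cultures exposed to Aβ42 oligomers preformed by 72 h incubation, with compound added separately; 72 h exposure. Trypan blue–stained dead neurons counted in three random fields/well; means ± SEM of nine determinations.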

Amyloid-beta precursor protein (Homo sapiens), sequence (P05067 whole entry): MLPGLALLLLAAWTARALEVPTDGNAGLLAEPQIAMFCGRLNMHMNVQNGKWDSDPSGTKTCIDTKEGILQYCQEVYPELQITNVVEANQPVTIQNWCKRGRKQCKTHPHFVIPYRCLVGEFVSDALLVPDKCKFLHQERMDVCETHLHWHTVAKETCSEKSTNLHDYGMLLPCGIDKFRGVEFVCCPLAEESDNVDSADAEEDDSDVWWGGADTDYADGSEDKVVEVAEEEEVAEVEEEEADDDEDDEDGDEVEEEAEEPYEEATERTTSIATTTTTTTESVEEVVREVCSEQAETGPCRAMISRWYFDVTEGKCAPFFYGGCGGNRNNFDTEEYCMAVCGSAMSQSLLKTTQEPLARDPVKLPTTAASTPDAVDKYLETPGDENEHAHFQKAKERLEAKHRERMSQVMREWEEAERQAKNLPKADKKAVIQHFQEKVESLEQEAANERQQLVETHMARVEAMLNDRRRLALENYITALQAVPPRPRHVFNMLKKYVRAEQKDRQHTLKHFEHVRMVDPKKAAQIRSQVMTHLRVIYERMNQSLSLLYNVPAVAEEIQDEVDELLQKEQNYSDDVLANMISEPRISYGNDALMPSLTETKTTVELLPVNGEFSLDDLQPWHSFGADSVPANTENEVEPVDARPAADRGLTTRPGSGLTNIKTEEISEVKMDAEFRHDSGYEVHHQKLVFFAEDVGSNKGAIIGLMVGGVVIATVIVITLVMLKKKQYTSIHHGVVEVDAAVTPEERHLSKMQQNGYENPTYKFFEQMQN

Compound: Cl.O=C1/C(=C/c2ccc(O)c(O)c2)CNC/C1=C\c1ccc(O)c(O)c1
Activity [3]: 20.5%
Activity [4]: 61.9%
inhibition [5]: 54.1%
fold change (FC) [6]: 2.56
Activity (Rattus norvegicus): Non-Toxic
inhibition [7]: Dose-dependent effect

Compound: COc1ccc(/C=C2/CN(C(=O)CCC(=O)NCCCNCCCCNCCCN)C/C(=C\c3ccc(OC)c(OC)c3)C2=O)cc1OC
inhibition [1]: < 10%

Compound: NCCCNCCCCNCCCNC(=O)CCC(=O)N1C/C(=C\c2ccccc2)C(=O)/C(=C/c2ccccc2)C1
inhibition [1]: < 10%

Compound: NCCCNCCCCNCCCNC(=O)CCC(=O)N1C/C(=C/c2ccc(O)c(O)c2)C(=O)/C(=C/c2ccc(O)c(O)c2)C1.O=C(O)C(F)(F)F
Activity [3]: 53%
Activity [9]: 27%
inhibition [10]: 12%
fold change (FC) [6]: 2.79
fold change (FC) [11]: 1.46
fold change (FC) [12]: 2.14
Activity (T67 [8]): Dose-dependent effect
Activity (Rattus norvegicus): Non-Toxic
Activity [13]: 46.5
Activity (neuronal): Active
inhibition [7]: Dose-dependent effect

More lines, main results first:

inhibition [1]: < 10%
Compound: COc1cc(/C=C2\CN(C(=O)CCC(=O)NCCCNCCCCNCCCN)C/C(=C\c3ccc(O)c(OC)c3)C2=O)ccc1O
Activity (T67 [2]): Active

inhibition [1]: < 10%
Compound: NCCCNCCCCNCCCNC(=O)CCC(=O)N1C/C(=C/c2cccc(O)c2)C(=O)/C(=C/c2cccc(O)c2)C1

inhibition [1]: < 10%
Compound: NCCCNCCCCNCCCNC(=O)CCC(=O)N1C/C(=C\c2ccc(O)cc2)C(=O)/C(=C/c2ccc(O)cc2)C1
Activity (T67 [8]): Dose-dependent effect
